We go through 1 molecule from ChEMBL document CHEMBL3822382 (Eur J Med Chem, 2016).

Active and inactive are the calls of the source. No cut-off for these calls is given here.

For one data set, the system named is Chorioallantoic membrane. Put plainly: Antivascular activity in fertilized white leghorn chicken egg chorioallantoic membrane assessed as disruption of preformed blood vessel at 2.5 nmol after 12 hrs by stereomicroscopic analysis. Type of data set: functional, tissue-based. The following applies: Gallus gallus.
In data set [1] the test system is HT-29. The data set can be described thus: Antivascular activity against in combretastatin A-4 resistant human HT-29 cells xenografted in fertilized white leghorn chicken egg chorioallantoic membrane assessed as blood vessel destruction at 5 nmol after 24 hrs by hematoxylin and eosin staining based stereomicroscopic analysis. The format is functional, cell-based. The essentials:
(§1)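 Pellets of 1 × 10⁶ HT-29 cells in 10 μL of 1:1 matrigel/serum-free RPMI (gelled 30 min, 37 °C) were placed on the CAM of fertilized eggs and left 48 h. Then 100 μL of a 50 μM PBS dilution (5 nmol) was pipetted outside a silicon ring around the pellet; DMSO served as control. After 24 h, stereomicroscopy was done, and micro-xenografts were explanted, formalin-fixed, paraffin-embedded and HE-stained.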

The test system of data set [2] is HT-29. The data set can be described thus: Induction of apoptosis in combretastatin A-4 resistant human HT-29 cells xenografted in fertilized white leghorn chicken egg chorioallantoic membrane at 5 nmol after 24 hrs by hematoxylin and eosin staining based stereomicroscopic analysis. Type of data set: functional, cell-based. The essentials: (§2)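 Pellets of 1×10^6 HT-29 cells in matrigel/serum-free RPMI placed on the CAM of fertilized eggs for 48 h. Then 5 nmol (100 µL of 50 µM in PBS) applied outside a silicon ring around the pellet; DMSO as control. Imaged by stereomicroscopy after 24 h. Micro-xenografts then explanted, formalin-fixed, paraffin-embedded and HE-stained.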

The test system of another data set is 518A2. Put plainly: Induction of microtubule disruption in human 518A2 cells at 100 nM incubated for 24 hrs by DAPI staining based immunofluorescence microscopic analysis. Type of data set: cell-based. The essentials: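 518A2 cells (25,000/well) on coverslips treated 24 h with 100 nM. Cells fixed in 4% formaldehyde, permeabilized and blocked (Triton X-100/BSA). Stained with mouse anti-alpha-tubulin (37 °C, 1 h) and AlexaFluor-488 secondary; nuclei counterstained with DAPI (1 µg/mL). Imaged by fluorescence microscopy at 400×.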

For data set [3], the system named is A2780cisR. Put plainly: Vascular disrupting activity against human A2780cis cells xenografted in athymic nude mouse assessed as discoloration of tumor at 100 mg/kg, ip after 24 hrs. Type of data set: functional, organism-based. In a few lines: (§3)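 Athymic nude mice carried subcutaneous flank xenografts from 8 million cells in PBS. A single intraperitoneal dose of 100 mg/kg was given, and tumor discoloration was photographed 24 h later.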

A short description of data set [4]: Cell cycle arrest in human 518A2 cells assessed as apoptotic index ratio at 100 nM after 24 hrs by propidium iodide staining-based flow cytometry relative to control. The format is functional.
Data set [5] in a line: Cell cycle arrest in human 518A2 cells assessed as accumulation at subG1 phase at 100 nM after 24 hrs by propidium iodide staining-based flow cytometry (reference value: 3.8%). Type of data set: functional.
Data set [6] concerns 1411HP. The data set can be described thus: Vascular disrupting activity against multidrug resistant human 1411HP cells xenografted in athymic nude mouse assessed as tumor necrosis at 100 mg/kg, ip after 24 hrs by hematoxylin and eosin staining based microscopic analysis. Type of data set: functional, organism-based. The essentials:
(§4)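 Athymic nude mice carried subcutaneous flank xenografts from 8 million cells. A single intraperitoneal dose of 100 mg/kg was given. After 24 h tumors were explanted, fixed in 5% formalin, paraffin-embedded and HE-stained for microscopic examination of vessels, hemorrhage and necrosis.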

Data set [7] has as its system HT-29. The data set can be described thus: Induction of cytoskeletal damage in combretastatin A-4 resistant human HT-29 cells xenografted in fertilized white leghorn chicken egg chorioallantoic membrane at 5 nmol after 24 hrs by hematoxylin and eosin staining based stereomicroscopic analysis. Type of data set: functional, cell-based. The essentials:
as §2

Data set [8] relates to HT-29. Put plainly: Antivascular activity against in combretastatin A-4 resistant human HT-29 cells xenografted in fertilized white leghorn chicken egg chorioallantoic membrane assessed as blood vessel hemorrhage at 5 nmol after 24 hrs by hematoxylin and eosin staining based stereomicroscopic analysis. The format is functional, cell-based. The essentials: as §1
The species entered for the next data set is Gallus gallus. Put plainly: Cytotoxicity against fertilized white leghorn chicken egg chorioallantoic membrane microtumor model of CA-4 resistant human HT-29 cells assessed as reduction in embryo vitality at 5 nmol after 24 hrs. Type of data set: organism-based. The following applies: ht-29, 24 h.
Data set [9] concerns A2780cisR. Put plainly: Vascular disrupting activity against human A2780cis cells xenografted in athymic nude mouse assessed as disruption of blood vessel at 100 mg/kg, ip after 24 hrs by hematoxylin and eosin staining based microscopic analysis. Type of data set: functional, organism-based. The essentials:
as §4

Data set [10] relates to A2780cisR. The data set can be described thus: Antitumor activity against human A2780cis cells xenografted in athymic nude mouse assessed as reduction in tumor growth at 40 mg/kg, ip administered on day 3, 7, 10 and 14. Type of data set: functional, organism-based.
The subject of data set [11] is HT-29. Put plainly: Cell cycle arrest in combretastatin A-4 resistant human HT-29 cells assessed as mitotic cells at 50 nM after 24 hrs by propidium iodide/immuno-staining method (reference value: 3.1 to 3.2%). Type of data set: functional.
In data set [12] the test system is HT-29. The data set can be described thus: Antivascular activity against in combretastatin A-4 resistant human HT-29 cells xenografted in fertilized white leghorn chicken egg chorioallantoic membrane assessed as retraction of tumor cells at 5 nmol after 24 hrs by hematoxylin and eosin staining based stereomicroscopic analysis. Type of data set: functional, cell-based. In a few lines: as §1

The subject of data set [13] is A2780cisR. Put plainly: Vascular disrupting activity against human A2780cis cells xenografted in athymic nude mouse assessed as hemorrhage at 100 mg/kg, ip after 24 hrs by hematoxylin and eosin staining based microscopic analysis. The format is functional, organism-based. In a few lines: as §4
The test system of data set [14] is 1411HP. Put plainly: Vascular disrupting activity against multidrug resistant human 1411HP cells xenografted in athymic nude mouse assessed as hemorrhage at 100 mg/kg, ip after 24 hrs by hematoxylin and eosin staining based microscopic analysis. Type of data set: functional, organism-based. The essentials: as §4
The subject of data set [15] is HT-29. The data set can be described thus: Cell cycle arrest in combretastatin A-4 resistant human HT-29 cells assessed as accumulation at G1 phase at 100 nM after 24 hrs by propidium iodide staining-based flow cytometry (reference value: 68.1 +/- 0.3%). Type of data set: functional. In a few lines: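 HT-29 cells (200,000/well) were treated 24 h with 100 nM indole, 5 μM CA-4 or DMSO. Cells were trypsinized, fixed in 4% formaldehyde (20 min, RT) and permeabilized in 90% ice-cold methanol (30 min). They were immunostained with anti-phospho-histone H3 (Ser10) (5 μg/mL, 37 °C, 1 h) plus an AlexaFluor-488 secondary, then stained with PI/RNase (30 min, 37 °C). Flow cytometry of 10,000 single cells assigned G1/S/G2/M.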

Data set [16] concerns 1411HP. The data set can be described thus: Vascular disrupting activity against multidrug resistant human 1411HP cells xenografted in athymic nude mouse assessed as discoloration of tumor at 100 mg/kg, ip after 24 hrs. Type of data set: functional, organism-based. In a few lines:
as §3

The subject of data set [17] is HT-29. Put plainly: Antivascular activity against in combretastatin A-4 resistant human HT-29 cells xenografted in fertilized white leghorn chicken egg chorioallantoic membrane assessed as loss of cell to cell interaction at 5 nmol after 24 hrs by hematoxylin and eosin staining based stereomicroscopic analysis. The format is functional. In a few lines: as §1
The nature of data set [18]: Cell cycle arrest in human 518A2 cells assessed as accumulation at S phase at 100 nM after 24 hrs by propidium iodide staining-based flow cytometry (reference value: 20.4%). Type of data set: functional.

For the molecule `COc1cc(-c2ncn(C)c2-c2ccc3c(c2)c(Cl)cn3C)cc(Br)c1OC.Cl`, the result in the data set on Chorioallantoic membrane, with HT-29 [1], with HT-29 [2], in the data set with 518A2, in the data set on A2780cisR [3] and in the data set with 1411HP [6] was Active. In addition, the outcome with HT-29 [7], in the data set with HT-29 [8], with A2780cisR [9], with A2780cisR [10], in the data set with HT-29 [12] and with A2780cisR [13] was Active. Moreover, the outcome with 1411HP [14], with 1411HP [16] and with HT-29 [17] was Active. The Ratio in data set [4] came out at 4.4. Besides, the Activity is 7.4% in [5]; “Non-toxic” in the data set filed under Gallus gallus; 28% with HT-29 [11]; 12% in the data set with HT-29 [15]; 17.8% in data set [18].
